# Results reported in ChEMBL document CHEMBL1145995, “Tricyclic benzimidazoles as potent poly(ADP-ribose) polymerase-1 inhibitors” (J Med Chem, 2003).
# What was measured:
# A549 [1] = experiment: Concentration that gives 50% growth inhibition (topotecan alone/ (topotecan + 0.4 uM of compound)) in A549 cells; assay type: functional, Homo sapiens
# Summary of the method: (§1)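 A549 cells exposed to temozolomide (TM) or topotecan (TP), each with or without 0.4 μM PARP inhibitor. […] PF50 = GI50 of cytotoxic agent alone ÷ GI50 with inhibitor. Values are the average of two independent experiments.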
# A549 [2] = experiment: Enhancement factor of 200 uM temozolomide by 0.4 uM PARP inhibitor in A549 cells
# [3] = target: T1, Poly [ADP-ribose] polymerase 1 (Homo sapiens, UniProt P09874); experiment: Inhibitory activity against human full length Poly (ADP-ribose) polymerase 1 at 100 uM
# Summary of the method: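 Human full-length PARP-1 enzyme assay. Tested at a single concentration of 100 μM, reported as percent inhibition instead of a Ki value.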
# A549 [4] = experiment: Concentration that gives 50% growth inhibition (temozolomide alone/ (temozolomide + 0.4 uM of compound)) in A549 cells; assay type: functional, Homo sapiens; summary of the method: as §1
# LoVo [5] = experiment: Potentiation of temozolomide in LoVo cells by 0.40 uM compound (TM); assay type: functional, Homo sapiens
# LoVo [6] = experiment: Potentiation of topotecan in LoVo cells, by 0.40 uM compound (TP); assay type: functional, Homo sapiens
# LoVo [7] = experiment: Concentration that gives 50% growth inhibition in LoVo cells, activity expressed as GI50; assay type: functional; settings: Homo sapiens
# A549 [8] = experiment: Concentration that gives 50% growth inhibition in A549 cells, activity expressed as PF50 (TP) at 0.006 uM; assay type: functional, Homo sapiens
# Summary of the method: (§2)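 A549 cells given topotecan alone or together with the PARP inhibitor at the listed concentration. PF50 (TP) = GI50 of topotecan alone ÷ GI50 of topotecan with inhibitor.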
# A549 [9] = experiment: Concentration that gives 50% growth inhibition in A549 cells, activity expressed as PF50 (TP) at 0.03 uM; assay type: functional, Homo sapiens; summary of the method: as §2
# A549 [10] = experiment: Percent ADP-ribose polymer formation in presence of MNNG (25 uM) at 0..006 uM compound concentration in A549 cells; assay type: functional, Homo sapiens
# Summary of the method: (§3)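 A549 cells treated with vehicle, with 25 μM MNNG, or with 25 μM MNNG plus inhibitor at 0.006–11 μM. ADP-ribose polymer quantified by HPLC and expressed as % of the polymer formed with 25 μM MNNG alone.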
# A549 [11] = experiment: Percent ADP-ribose polymer formation in presence of MNNG (25 uM) at 0..03 uM compound concentration in A549 cells; assay type: functional, Homo sapiens; summary of the method: as §3
# A549 [12] = experiment: Percent ADP-ribose polymer formation in presence of MNNG (25 uM) at 0..15 uM compound concentration in A549 cells; assay type: functional, Homo sapiens; summary of the method: as §3
# A549 [13] = experiment: Effect on NAD+ depletion (% remaining versus vehicle control) in presence of MNNG (25 uM) at 11 uM compound concentration in A549 cells; assay type: functional, Homo sapiens
# Summary of the method: (§4)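 A549 cells treated with vehicle, with 25 μM MNNG (subtoxic DNA alkylation), or with 25 μM MNNG plus inhibitor at 0.006–11 μM. Cellular NAD+ measured by an enzyme recycling method and expressed as % remaining relative to vehicle-treated cells without DNA damage.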
# A549 [14] = experiment: Concentration that gives 50% growth inhibition in A549 cells, activity expressed as PF50 (TP) at 0.15 uM; assay type: functional, Homo sapiens; summary of the method: as §2
# A549 [15] = experiment: Concentration that gives 50% growth inhibition in A549 cells, activity expressed as PF50 (TP) at 0.4 uM; assay type: functional, Homo sapiens; summary of the method: as §2
# A549 [16] = experiment: Effect on NAD+ depletion (% remaining versus vehicle control) in presence of MNNG (25 uM) at 0.006 uM compound concentration in A549 cells; assay type: functional, Homo sapiens; summary of the method: as §4
# A549 [17] = experiment: Effect on NAD+ depletion (% remaining versus vehicle control) in presence of MNNG (25 uM) at 0.03 uM compound concentration in A549 cells; assay type: functional, Homo sapiens; summary of the method: as §4
# A549 [18] = experiment: Effect on NAD+ depletion (% remaining versus vehicle control) in presence of MNNG (25 uM) at 0.15 uM compound concentration in A549 cells; assay type: functional, Homo sapiens; summary of the method: as §4
# A549 [19] = experiment: Effect on NAD+ depletion (% remaining versus vehicle control) in presence of MNNG (25 uM) at 0.4 uM compound concentration in A549 cells; assay type: functional, Homo sapiens; summary of the method: as §4
# A549 [20] = experiment: Percent ADP-ribose polymer formation in presence of MNNG (25 uM) at 0..4 uM compound concentration in A549 cells; assay type: functional, Homo sapiens; summary of the method: as §3
# A549 [21] = experiment: Percent ADP-ribose polymer formation in presence of MNNG (25 uM) at 11 uM compound concentration in A549 cells; assay type: functional, Homo sapiens; summary of the method: as §3
# LoVo [22] = experiment: Potentiation of topotecan in LoVo cells by 0.40 uM compound (TP); assay type: functional, Homo sapiens
# A549 [23] = experiment: Concentration that gives 50% growth inhibition in A549 cells, activity expressed as PF50 (TM); assay type: functional, Homo sapiens; summary of the method: as §1
# [24] = target: T1, Poly [ADP-ribose] polymerase 1; experiment: Inhibitory activity against human full length Poly (ADP-ribose) polymerase 1
# T1 sequence (P09874 whole entry): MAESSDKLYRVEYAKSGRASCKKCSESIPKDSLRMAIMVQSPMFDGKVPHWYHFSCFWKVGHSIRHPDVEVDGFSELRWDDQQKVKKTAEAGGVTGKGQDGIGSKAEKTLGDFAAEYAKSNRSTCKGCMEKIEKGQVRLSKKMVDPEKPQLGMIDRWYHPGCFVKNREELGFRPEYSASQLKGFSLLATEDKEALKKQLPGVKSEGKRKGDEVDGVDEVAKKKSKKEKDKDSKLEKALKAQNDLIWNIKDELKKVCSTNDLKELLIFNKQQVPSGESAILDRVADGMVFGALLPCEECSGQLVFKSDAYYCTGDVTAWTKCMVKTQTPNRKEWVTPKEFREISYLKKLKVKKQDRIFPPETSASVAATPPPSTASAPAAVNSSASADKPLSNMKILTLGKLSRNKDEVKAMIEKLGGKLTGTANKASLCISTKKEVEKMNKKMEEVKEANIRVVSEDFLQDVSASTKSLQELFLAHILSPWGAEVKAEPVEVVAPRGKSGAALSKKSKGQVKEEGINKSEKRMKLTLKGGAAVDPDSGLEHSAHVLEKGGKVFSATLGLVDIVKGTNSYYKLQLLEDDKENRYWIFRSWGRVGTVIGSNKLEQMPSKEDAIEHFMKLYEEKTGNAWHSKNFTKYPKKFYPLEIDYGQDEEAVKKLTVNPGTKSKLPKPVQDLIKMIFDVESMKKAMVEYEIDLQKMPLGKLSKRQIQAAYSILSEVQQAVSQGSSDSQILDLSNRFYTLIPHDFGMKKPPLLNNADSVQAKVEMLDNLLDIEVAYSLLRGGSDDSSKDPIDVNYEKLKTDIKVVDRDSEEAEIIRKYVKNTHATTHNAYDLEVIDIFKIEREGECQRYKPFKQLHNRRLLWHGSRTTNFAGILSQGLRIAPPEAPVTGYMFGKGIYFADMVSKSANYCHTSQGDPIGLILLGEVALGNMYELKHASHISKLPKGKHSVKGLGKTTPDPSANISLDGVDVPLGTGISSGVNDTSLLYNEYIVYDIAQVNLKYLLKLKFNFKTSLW
smiles,measurement,setting,value
O=C1NCCn2c(-c3ccccc3)nc3cccc1c32,PF50,A549 [1],1.5
O=C1NCCn2c(-c3cccc4ccccc34)nc3cccc1c32,PF50,A549 [1],1.4
O=C1NCCn2c(-c3cccc(CO)c3)nc3cccc1c32,EF200,A549 [2],1.2
O=C1NCCn2c(-c3ccccc3Cl)nc3cccc1c32,PF50,A549 [1],1.3
O=C1NCCn2c(-c3cccc(C(F)(F)F)c3)nc3cccc1c32,PF50,A549 [1],1.7
CN1CCn2c(-c3cccc4ccccc34)nc3cccc(c32)C1=O,inhibition,[3],40%
same,EF200,A549 [2],1.1
O=C1NCCn2c(-c3ccc(Cl)cc3)nc3cccc1c32,PF50,A549 [4],1.5
same,PF50,A549 [1],2
same,PF50,LoVo [5],2.1
same,PF50,LoVo [6],1.5
same,GI50,LoVo [7],7.9 µM
CN(C)Cc1cccc(-c2nc3cccc4c3n2CCNC4=O)c1,PF50,A549 [4],1.4
same,PF50,A549 [1],1.8
same,PF50,LoVo [5],2
same,PF50,LoVo [6],1.5
same,GI50,LoVo [7],> 50 µM
CN(C)Cc1ccc(-c2nc3cccc4c3n2CCNC4=O)cc1,PF50,A549 [8],1.6
same,PF50,A549 [9],1.9
same,Formation,A549 [10],85%
same,Formation,A549 [11],38%
same,Formation,A549 [12],20%
same,Remaining,A549 [13],99%
same,PF50,A549 [14],2.1
same,PF50,A549 [15],2.3
same,PF50,A549 [4],2.2
same,PF50,A549 [1],2
same,Remaining,A549 [16],65%
same,Remaining,A549 [17],75%
same,Remaining,A549 [18],85%
same,Remaining,A549 [19],88%
same,Formation,A549 [20],13%
same,Formation,A549 [21],5.5%
same,PF50,LoVo [5],5.4
same,PF50,LoVo [22],1.7
same,GI50,LoVo [7],11.2 µM
Cc1nc2cccc3c2n1CCNC3=O,PF50,A549 [23],1.1
same,PF50,A549 [1],1.2
same,Ki,[24],0.045 µM
O=C1NCCn2c(-c3ccc(CO)cc3)nc3cccc1c32,EF200,A549 [2],1.5
